Source: PubChem BioAssay (Broad Institute)
T cruzi growth-1 = blocks T. cruzi growth in NIH3T3 culture | T. cruzi beta-gal in NIH3T3, GalScreen luminescence, 90 h | inhibition, % at 8.34 µM | actives 5.9% (n = 77,000);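 active = mean inhibition above about 93%, with at least 55% of replicates each passing it, limit read from the data, passing the limit was not always enough; inconclusive = only one of those two conditions holds; inactive = neither condition holds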
KDM4C inh = inhibitors of human demethylase GASC-1 KDM4C. Q9H3R0. inhibition, % at 12.5 µM. GST-KDM4C 2-372, H3K9me3 peptide, LANCE TR-FRET. actives 0.15% (n = 96,000). AID 720574;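 active = mean replicate inhibition above about 25%, with at least 55% of replicates also reaching it, limit read from the data, passing the limit was not always enough; inconclusive = only one of those two conditions met; inactive = neither condition met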
Target sequence (Q9H3R0 2-372 limits assumed): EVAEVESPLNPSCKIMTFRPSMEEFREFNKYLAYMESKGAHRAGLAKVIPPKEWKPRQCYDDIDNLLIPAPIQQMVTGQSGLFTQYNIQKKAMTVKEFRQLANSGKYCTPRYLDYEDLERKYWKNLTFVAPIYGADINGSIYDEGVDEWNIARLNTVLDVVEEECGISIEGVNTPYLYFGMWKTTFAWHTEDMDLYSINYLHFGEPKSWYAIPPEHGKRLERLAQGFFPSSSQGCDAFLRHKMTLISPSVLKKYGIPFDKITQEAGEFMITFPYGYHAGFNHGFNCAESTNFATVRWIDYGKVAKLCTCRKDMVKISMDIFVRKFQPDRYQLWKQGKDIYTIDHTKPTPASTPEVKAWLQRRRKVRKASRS
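Assay system: GST-GASC-1 enzyme fragment 2-372 | Amount: 10 nM enzyme | Medium: HEPES buffer, pH 7.5, plus ascorbate | Reagent: H3K9me3 peptide substrate, Fe(II), 2-oxoglutarate | Doses: Single-point compound screen | Incubation: 30 min demethylation and 1 h detection at room temperature | Measured by: LANCE TR-FRET, excitation 340 nm, emissions 618 and 671 nm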
IDH1 mut inh = IDH1 R132H (human) inhibition; O75874; IDH1 R132H reductase, diaphorase/resazurin fluorescence, 60 min; inhibition, % at 10 µM; actives 0.18% (n = 70,000); AID 624101; in the data active = inhibition above about 34%; inconclusive = no clear call, values can overlap the other calls; inactive = below about 11%;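 note: 0% = DMSO and 100% = no enzyme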
Target sequence (O75874 whole entry R132H): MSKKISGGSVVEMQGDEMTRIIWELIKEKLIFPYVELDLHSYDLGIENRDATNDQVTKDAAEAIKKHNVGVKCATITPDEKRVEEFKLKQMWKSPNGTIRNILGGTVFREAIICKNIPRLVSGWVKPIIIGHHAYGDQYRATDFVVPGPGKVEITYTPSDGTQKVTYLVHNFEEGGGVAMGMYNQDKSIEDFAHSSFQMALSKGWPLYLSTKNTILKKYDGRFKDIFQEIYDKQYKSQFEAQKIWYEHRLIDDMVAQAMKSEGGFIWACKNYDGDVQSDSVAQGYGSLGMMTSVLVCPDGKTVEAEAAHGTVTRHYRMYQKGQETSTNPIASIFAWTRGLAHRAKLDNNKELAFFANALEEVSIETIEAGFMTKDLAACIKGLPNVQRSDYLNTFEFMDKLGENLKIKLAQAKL
T cruzi growth-2 = Trypanosoma cruzi proliferation inhibition; shares compounds with T cruzi growth-1; T. cruzi beta-gal in NIH3T3, GalScreen luminescence, 90 h; inhibition, % at 8.35 µM; actives 72% (n = 5,600);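 active = mean replicate inhibition above about 95% and at least 55% of replicates individually reaching it, limit read from the data; inconclusive = only one of the two criteria is met; inactive = neither criterion is met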
T cruzi growth-3 = Trypanosoma cruzi proliferation inhibition; actives 21% (n = 5,600); inhibition, % at 2.09 µM; T. cruzi beta-gal in NIH3T3, GalScreen luminescence, 90 h; shares compounds with T cruzi growth-1;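 active = mean inhibition above about 95%, with at least 55% of replicates also reaching it, limit read from the data; inconclusive = meets just one of the two conditions; inactive = meets neither condition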;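 note: plate controls were neutral control median for no effect and positive control median for full effect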
3T3 cytotox = cytotoxicity in mouse NIH/3T3 fibroblasts; shares compounds with T cruzi growth-1; NIH/3T3 viability, CellTiter-Glo ATP luminescence, 90 h; cytotoxicity (signal decrease), % at 8.35 µM; actives 14% (n = 5,600);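 active = mean signal decrease across replicates above about 35% based on untreated-well scatter, with enough replicates individually passing, limit read from the data; inconclusive = no rule stated though some were filed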;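 note: 0% = median of neutral control wells and 100% = median of positive control wells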
NIH3T3 tox 2 = kills mouse NIH/3T3 fibroblasts; shares compounds with T cruzi growth-1; inhibition, % at 24.9 µM; actives 56% (n = 5,600); NIH/3T3 viability, CellTiter-Glo ATP luminescence, 90 h;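 active = mean loss of cell viability signal at or above a set limit, and enough replicates individually reaching it; inconclusive = meets only the mean limit or only the replicate share; inactive = meets neither condition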;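 note: 0% = median of neutral control wells and 100% = median of positive control wells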
* hit, by the source's call; u = inconclusive; x = no result shown; ! = a repeat was not active. The entries come from a sample that favours hits as a whole.

SMILES | T cruzi growth-1 | KDM4C inh | IDH1 mut inh | T cruzi growth-2 | T cruzi growth-3 | 3T3 cytotox | NIH3T3 tox 2
C[C@@H]1CN([C@@H](C)CO)C(=O)Cc2cc(NC(=O)c3ccncc3)ccc2O[C@H]1CN(C)Cc1ccc(-c2ccccc2)cc1 | 109.3* | -1.8 | 0.5 | 103.9* | 111.3* | 28.3 | 103.0*
C[C@@H]1CCCCO[C@H](CN(C)C(=O)C2CCCCC2)[C@@H](C)CN([C@H](C)CO)C(=O)c2cc(NC(=O)Nc3ccc(F)cc3)ccc2O1 | 7.1 | -1.0 | 1.1 | x | x | x | x
O=C(CCCOc1ccc(Cl)cc1Cl)Nc1c[nH]c(=O)[nH]c1=O | x | x | 0.3 | x | x | x | x
Cc1noc(C)c1S(=O)(=O)Nc1ccc2c(c1)C(=O)N([C@H](C)CO)C[C@H](C)[C@H](CN(C)Cc1ccc(C(F)(F)F)cc1)OCCCC[C@H](C)O2 | 101.2* | 8.4 | x | 97.1* | 105.4* | 29.4 | 104.7*
CC(C)CC#Cc1ccc2c(c1)O[C@@H](CN(C)Cc1ccccn1)[C@@H](C)CN([C@H](C)CO)S2(=O)=O | 109.5* | 10.8 | -2.1 | 105.6* | 52.1 | -7.2 | 104.1*
Cc1cc(O)c2c(c1)C(=O)c1cc(OC3OC(COC(=O)CC(=O)O)C(O)C(O)C3O)cc(O)c1C2=O (stereo unspecified) | x | x | -1.5 | x | x | x | x
C[C@H]1CN([C@@H](C)CO)C(=O)Cc2cc(NS(=O)(=O)c3ccccc3)ccc2O[C@H]1CN(C)S(=O)(=O)c1cn(C)cn1 | 19.7 | -0.4 | -0.1 | x | x | x | x
COc1cccc(C#Cc2ccc([C@H]3[C@@H](C#N)N(C(=O)C4CCCC4)[C@@H]3CO)cc2)c1 | x | -0.8 | x | x | x | x | x
O=C(Nc1ccc(Cl)cc1)N1C[C@H]2[C@@H](c3ccccc31)[C@@H](CO)N2CC1CCCCC1 | 108.8* | -0.1 | x | 105.7* | 90.6 | 6.9 | 103.5*
O=C1C(=O)N(CCCn2ccnc2)C(c2ccccc2)C1C(=O)c1cccs1 (stereo unspecified) | x | x | 3.4 | x | x | x | x
CCCNC(=O)N1C[C@H](C)[C@H](OC)CN(C)C(=O)c2cc(NC(=O)CC)ccc2OC[C@@H]1C | 41.5 | -1.3 | -0.3 | x | x | x | x
O=C(/C=C/C=C/c1ccc2c(c1)OCO2)N1CCCC1 | x | x | -0.5 | x | x | x | x
C=CCSc1n[nH]c(-c2ccc(C(F)(F)F)cc2)n1 | x | x | -0.4 | x | x | x | x
Cc1nc(SCC(=O)N2CCc3ccccc32)c2c3c(sc2n1)CCCC3 | x | x | -0.1 | x | x | x | x
COc1ccccc1-c1ccc([C@@H]2[C@@H](CO)N3CCCCN(C(=O)NC4CCCC4)C[C@@H]23)cc1 | 77.4 | 1.4 | x | x | x | x | x
C[C@@H]1CCCCO[C@H](CN(C)C(=O)NC2CCCCC2)[C@@H](C)CN([C@@H](C)CO)C(=O)c2cc(NS(=O)(=O)c3ccccc3)ccc2O1 | 94.0 | -0.4 | -1.5 | x | x | x | x
COc1ccc(-c2nnc(SCC(=O)Nc3cccc(SC)c3)o2)cc1 | x | x | 0.1 | x | x | x | x
Cc1ccc(NC(=O)Cn2cc([N+](=O)[O-])cn2)cc1Cl | x | x | -0.4 | x | x | x | x
CC(C)CC#Cc1ccc2c(c1)O[C@H](CN(C)C(=O)Cc1ccncc1)[C@H](C)CN([C@H](C)CO)S2(=O)=O | 73.6 | 0.1 | -0.1 | x | x | x | x
C[C@@H]1CN([C@H](C)CO)S(=O)(=O)c2ccc(-c3ccc(F)cc3)cc2O[C@@H]1CN(C)C(=O)Nc1ccc(F)cc1 | 120.1* | -1.3 | 3.3 | 106.9* | 66.2 | 6.6 | 48.7*
CC(=O)N(C)C[C@@H]1Oc2cc(Br)ccc2S(=O)(=O)N([C@H](C)CO)C[C@@H]1C | -2.0 | -0.1 | x | x | x | x | x
C[C@H](CO)N1C[C@H](C)[C@@H](CN(C)Cc2cncnc2)Oc2cc(C3=CCCCC3)ccc2S1(=O)=O | 67.2 | 1.7 | x | x | x | x | x
C[C@@H]1CN([C@@H](C)CO)S(=O)(=O)c2ccc(-c3cccc(C#N)c3)cc2O[C@@H]1CN(C)C(=O)c1ccc(F)cc1 | 108.7*! | -1.1 | x | 97.3* | 91.2 | u | 73.0*
CC(C)CC#Cc1ccc2c(c1)O[C@@H](CN(C)CC1CCOCC1)[C@H](C)CN([C@@H](C)CO)S2(=O)=O | 107.1 | -2.1 | 0.2 | x | x | x | x
OC[C@@H]1[C@H](c2ccc(-c3ccccc3)cc2)[C@@H]2CN(CCC(F)(F)F)CCCCN12 | 104.2* | -0.9 | x | 103.3* | 65.9 | 57.7* | 104.9*
SMILES | T cruzi growth-1 | KDM4C inh | IDH1 mut inh | T cruzi growth-2 | T cruzi growth-3 | 3T3 cytotox | NIH3T3 tox 2
C[C@@H]1CCCCO[C@H](CN(C)CC2CCCCC2)[C@@H](C)CN([C@H](C)CO)C(=O)c2cc(NC(=O)Nc3ccc4c(c3)OCO4)ccc2O1 | 96.8* | 15.0 | x | 108.9* | 112.2* | 12.1 | 83.0*
CCC1(C)Cc2nc3nc(SCC(=O)c4ccc(Br)cc4)n(-c4ccccc4)c(=O)c3cc2CO1 (stereo unspecified) | x | x | 0.2 | x | x | x | x
CC(C)C#Cc1ccc([C@@H]2[C@@H](CO)N3CCCCN(C(=O)Nc4ccccc4)C[C@H]23)cc1 | 99.4* | 1.7 | x | 99.6* | 68.6 | 38.6* | 104.7*
O=C(Cn1nnc2ccccc21)NCCN1CCCC1 | x | x | -0.5 | x | x | x | x
O=C(NCc1ccc(F)cc1)[C@@H]1[C@@H](CO)[C@@H]2Cn3c(cccc3=O)[C@H]1N2Cc1ccncc1 | -6.8 | -2.1 | x | x | x | x | x
O=C(C[C@@H]1CC[C@H]2[C@@H](COC[C@@H](O)CN2Cc2cc(F)ccc2F)O1)N[C@H]1CCN(Cc2ccccc2)C1 | 49.0 | -5.0 | x | x | x | x | x
COc1ccc(NC(=O)Nc2ccc3c(c2)C(=O)N([C@@H](C)CO)C[C@@H](C)[C@H](CN(C)S(=O)(=O)c2ccc(F)cc2)OCCCC[C@@H](C)O3)cc1 | u | -0.6 | 0.7 | 109.2* | 43.8 | -25.1 | 11.3
CN(C)CC(=O)N1[C@H](C#N)[C@H](c2ccc(C#CC3CCCCC3)cc2)[C@@H]1CO | 93.2 | 0.1 | x | x | x | x | x
C[C@H](CO)N1C[C@H](C)[C@H](CN(C)Cc2ccc(Oc3ccccc3)cc2)Oc2ccc(NC(=O)Nc3cccc4ccccc34)cc2C1=O | 122.8* | -3.3 | x | 103.8* | 99.7* | 33.1 | 37.0*
C[C@H](CO)N1C[C@H](C)[C@@H](CN(C)C(=O)Nc2ccc(C(F)(F)F)cc2)OCCCC[C@H](C)Oc2ccc(NC(=O)Cc3ccccc3)cc2C1=O | 127.7* | -1.4 | x | 108.1* | 110.3* | 12.6 | u
CNC[C@H]1Oc2cc(C#Cc3ccncc3)ccc2S(=O)(=O)N([C@H](C)CO)C[C@@H]1C | x | 2.0 | 4.4 | x | x | x | x
O=C(Nc1cc(F)ccc1F)N1CCCCN2[C@H](CO)[C@H](c3ccc(-c4cccnc4)cc3)[C@H]2C1 | 103.8* | 0.2 | x | 100.6* | 59.5 | -25.4 | u
O=C(N/N=C/c1c(O)cc(O)cc1O)c1ccccn1 | x | x | -0.7 | x | x | x | x
CCC(=O)N1C[C@@H](C)[C@@H](OC)CN(C)C(=O)c2cc(NC(=O)c3ccccc3)ccc2OC[C@@H]1C | -17.4 | 0.2 | 0.1 | x | x | x | x
CNC[C@@H]1Oc2cc(C#Cc3cccc(OC)c3)ccc2S(=O)(=O)N([C@H](C)CO)C[C@H]1C | 106.0* | 0.4 | -2.1 | 109.0* | 84.3 | 17.4 | 103.2*
CN(C)CC(=O)Nc1ccc2c(c1)[C@H]1C[C@H](CC(=O)NCc3ccccn3)O[C@H](CO)[C@H]1O2 | x | 1.4 | 0.0 | x | x | x | x
C[C@H](CO)N1C[C@H](C)[C@@H](CN(C)Cc2ccc(C(F)(F)F)cc2)OCCCC[C@H](C)Oc2ccc(NC(=O)Nc3ccc(C(F)(F)F)cc3)cc2C1=O | 32.1 | 12.3 | x | x | x | x | x
COc1cc2c(cc1NC(=S)NCc1ccco1)oc1ccccc12 | x | x | 1.5 | x | x | x | x
